Experimental data from publication PMC10600558 (Molecular Imaging and Radionuclide Therapy, 2023).

What was measured:
[1] = system: neuroendocrine tumors (NETs); settings: NETTER-1 trial; cited from earlier work
[2] = In vitro stability of [^225Ac]Ac-DOTATATE in saline; assay type: physicochemical; settings: 37 °C, up to 5 h, n=3, slight decrease in stability after 5 h
[3] = In vivo stability in patients' blood and urine samples; settings: RP-HPLC
Outline: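 Samples came from the first 3 patients: blood at 0-10 min and urine up to 3 h post-injection. Blood was precipitated with acetonitrile (1:1) and centrifuged for 5 min at 14,680 rpm, and the supernatant was diluted 1:1 with water. Urine was diluted with water, filtered and analysed immediately. Both went to RP-HPLC, and fractions were gamma-counted (440 keV, [213Bi]) at least 20 h later and plotted by tube number.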

[4] = Excretion from the kidneys after injection; assay type: in vivo; settings: 24 h after injection, 9 patients, mean ± SD, relative to injected activity
Outline: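 Patients received 100-120 kBq/kg of the test radioligand as a slow intravenous injection over 5 min, with arginine/lysine kidney protection. The amount excreted in urine was quantified against standard samples prepared at the time of injection. The excretion rate was expressed relative to injected activity and reported as mean ± standard deviation.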

[5] = Toxicity and side effects according to CTCAE v5.0; assay type: in vivo, patients
Outline: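 Patients were treated as inpatients with amino-acid renal protection and ondansetron premedication. Vital signs were recorded every 60 min for 5 h, and complaints were tracked for 24 h. Adverse events were graded by CTCAE v5.0 three months after each cycle. Haematological, renal and liver values before versus after the last cycle were compared by Wilcoxon rank sum test and reported as mean ± standard deviation, with p<0.05 taken as significant.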

[6] = [^68Ga]Ga-DOTATATE uptake of parotid glands; assay type: in vivo, patients; settings: [^68Ga]Ga-DOTATATE PET/CT
Outline: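 Parotid SUVmax was read on [68Ga]Ga-DOTATATE PET/CT at baseline and after cycles of treatment. Pre/post values were compared by Wilcoxon rank sum test and reported as mean ± standard deviation, with p<0.05 taken as significant.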

[7] = system: metastatic neuroendocrine tumors (NETs); assay: Response evaluation by [^68Ga]Ga-DOTATATE PET/CT and RECIST 1.1; assay type: in vivo, patients; settings: [^68Ga]Ga-DOTATATE PET/CT three months after treatment, n=9 evaluated
Outline: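 Treatment was 100-120 kBq/kg given intravenously over 5 min. Response was read on [68Ga]Ga-DOTATATE PET/contrast-enhanced CT within 4 weeks before and 12-16 weeks after treatment, repeated 12-18 weeks after each cycle until progression or death, and scored by RECIST 1.1 on the ceCT. PFS ran from the first administration and was estimated by Kaplan-Meier. Response comparisons used chi-square, with p<0.05 taken as significant.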

NET = settings: recent study of the same group; cited from earlier work
[8] = CTCAE v5.0, 8 patients analysed, n=1 (grade 2, after 3 cycles)

Substance	estimated median progression-free survival (PFS) [1] [months]	RP-HPLC profile of saline incubation samples [2]	time stable in vivo (urine and blood samples) ([3]; first 3 patients, blood 0-10 min, urine up to 3 h after injection) [h]	time remained stable in urine ([3]; patient urine samples up to 3 h after injection)	mean excretion rate from the kidneys [4] [%]	hematotoxicity rate [5, 8] [%]	nephrotoxicity rate [5, 8] [%]	grade 3-4 toxicities ([5]; CTCAE v5.0, mean activity 8.2±0.6 MBq per cycle, 1-3 cycles)	lymphocyte count ([5]; all patients, p<0.05)	acute side effects during the injection ([5]; nausea or vomiting, slow injection over 5 min, 100-120 kBq/kg)	xerostomia ([5]; patient complaints)	mean parotid SUVmax after two cycles ([6]; n=6, baseline 2.98±0.96, p=0.73)	mean parotid SUVmax after the first cycle ([6]; n=9, baseline 2.98±0.96, p=0.93)	progressive disease ([7]; n=1) [%]	partial response (PR) ([7]; n=4) [%]	disease control rate (NET) [%]
[^177Lu]Lu-DOTATATE	40															
[^225Ac]Ac-DOTATATE		single radioactivity peak	≥ 3	up to 3 h	56±9.7	12.5	12.5	No grade 3-4 toxicities	transient decrease	did not observe any acute side effects	did not complain of xerostomia	2.48±0.59	2.07±0.93	11	44.4	79.8
